Bioassay records from PubChem BioAssay.
H9c2 protect – myocardial damage modulation in H9c2 cells; H9c2 cardiomyocytes, H2O2 injury protection, ATPLite, 2 h; protection from H2O2 cell death, % at 20 µM; 0.63% of 360,000 active;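 active = compounds giving at least 50% protection of heart cells from peroxide-induced death in the single-dose screen, raw or plate-pattern-corrected value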;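 also: 0% = DMSO wells with peroxide and 100% = DMSO wells without peroxide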
H9c2 TAG inh – inhibitors of triacylglycerol accumulation | H9c2 cells, Nile Red lipid (TAG) fluorescence; cells loaded with 200 µM oleic acid | inhibition, % at 12.5 µM | 0.66% of 230,000 active | AID 651582;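 active = pattern-corrected inhibition of lipid staining of at least 50% with the nuclear-stain viability signal not falling by more than 50%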;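 also: 0% = DMSO wells and 100% = triacsin C control wells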
DDE Tn7 FP inh – disrupts Tn7 cyclic peptide binding to fibrin D-Dimer-E complex | P02675 | FP displacement of FITC-Tn7 peptide from fibrin DD(E); 0% = median of compound wells per plate | inhibition, % at 8.3 µM | 0.13% of 370,000 active;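 active = inhibition above the mean of compounds falling within the control limits plus 3 SD of them, cut at about 14% in these data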;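 also: 0% = plate median of compound wells and 100% = 10 µM Aha-Tn7 peptide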
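assay system = human clot-derived fibrin DD(E) complex | quantity = Fibrin-DD(E) at 2 µM final | timing = 10 min preincubation, 3 h with tracer, room temperature | signal = fluorescence polarization | measure = percent inhibition | benchmarks = high control wells with 10 µM unlabelled Aha-Tn7 peptide (full inhibition) | replicates = singlicate testing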
MT1-MMP act inh – inhibitors of human MT1-MMP activation | P50281 | HT1080 RFP-PRO-GFP cells, GFP/RFP ratio fluorescence, overnight; percent of plate control window, DMSO zero | GFP/RFP ratio change, % at 20 µM | 0.061% of 360,000 active;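 active = GFP/RFP ratio change of at least 30% with cell ATP level not reduced by more than half and red fluorescence within 50% of control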
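Assay system: RFP-PRO-GFP reporter HT1080 cells; read-out basis: GFP/RFP fluorescence ratio; benchmarks: DMSO wells and RFP-L50D-GFP cells; doses: 20 µM single dose, 1% DMSO; schedule: overnight cell settling, then overnight compound exposure, 37 °C, 5% CO2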
DAGLB inh – blocks human DAGLB lipase activity. HEK293T DAGLB membrane lysate, EnzChek fluorogenic substrate. 0.059% of 340,000 active. Q8NCG7. inhibition, % at 5.17 µM; in the data active = inhibition above about 34%;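 also: 0% = enzyme with vehicle and 100% = wells lacking enzyme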
Target sequence (Q8NCG7 whole entry, looked up): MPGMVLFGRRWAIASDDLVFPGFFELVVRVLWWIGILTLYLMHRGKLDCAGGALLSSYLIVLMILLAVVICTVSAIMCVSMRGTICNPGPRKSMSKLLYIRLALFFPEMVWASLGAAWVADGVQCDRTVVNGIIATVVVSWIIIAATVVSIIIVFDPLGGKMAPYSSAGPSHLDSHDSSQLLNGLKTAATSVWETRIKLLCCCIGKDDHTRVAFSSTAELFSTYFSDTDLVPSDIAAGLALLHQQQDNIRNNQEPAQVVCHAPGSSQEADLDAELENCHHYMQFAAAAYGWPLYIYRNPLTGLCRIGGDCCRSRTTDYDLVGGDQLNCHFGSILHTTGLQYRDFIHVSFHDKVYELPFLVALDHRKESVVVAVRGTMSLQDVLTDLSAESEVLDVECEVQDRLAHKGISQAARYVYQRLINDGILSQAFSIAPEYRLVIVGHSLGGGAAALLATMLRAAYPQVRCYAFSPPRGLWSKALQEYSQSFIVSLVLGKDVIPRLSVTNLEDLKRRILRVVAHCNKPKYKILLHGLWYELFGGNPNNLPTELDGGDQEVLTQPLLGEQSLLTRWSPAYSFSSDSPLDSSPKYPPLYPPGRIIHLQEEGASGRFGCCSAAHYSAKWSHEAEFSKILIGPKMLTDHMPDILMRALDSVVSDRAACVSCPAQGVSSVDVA
DDE Tn6 FP inh – inhibitors of Tn6 peptide binding to human fibrin DD(E) | P02675 | 0.21% of 370,000 active | AID 720509 | Fibrin DD(E) TRITC-Tn6 fluorescence polarization displacement | inhibition, % at 8.3 µM;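 active = inhibition above a per-campaign cutoff: mean of compounds within control limits plus 3 SD, cut at about 15% in these data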;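 also: 0% = median of all compound wells on the plate and 100% = blocking peptide control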
H9c2 TAG conf – confirmation of triacylglycerol accumulation inhibitors. shares compounds with H9c2 TAG inh. H9c2 lipid accumulation, Nile Red fluorescence; cells loaded with 200 µM oleic acid. inhibition, % at 12.5 µM. 71% of 990 active. AID 651629;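 active = mean inhibition across replicates of 40% or more; inactive = mean inhibition below 40%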;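 also: plate controls were DMSO only wells for no effect and Triacsin C treated wells for full effect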
Active calls of the source: *; / = no result given. An excerpt weighted towards active compounds, which were near 1.4% of everything screened.

SMILES	H9c2 protect	H9c2 TAG inh	DDE Tn7 FP inh	MT1-MMP act inh	DAGLB inh	DDE Tn6 FP inh	H9c2 TAG conf
O=C(CCC1CCCC1)Nc1ccc(OCC(=O)N2CCOCC2)cc1	-19	51*	0	0	3	-7	36
CN1N=C(N)c2cn(C3OC(COP(=O)(O)O)C(O)C3O)c3ncnc1c23 (centres undefined)	-3	52*	-4	-19	-2	3	64*
Cc1ccccc1NC(=O)CCS(=O)(=O)c1ccccc1	/	/	-3	/	/	2	/
COc1cccc(C2c3cc4c(cc3OC(NNC(N)=O)C2C)OCO4)c1O (centres undefined)	0	62*	-3	18	0	4	52*
Cc1ccc2oc(NC3=NC4(CCCC4)C4=C(CCCC4=O)N3)nc2c1	3	55*	4	-33	/	-2	62*
CCN(CC)CCNc1nc(-n2nc(C)cc2C)nc2sc3c(c12)CC(C)(C)OC3	18	55*	1	-7	-1	-3	56*
O=C(N/N=C/c1cn(-c2ccccc2)nc1-c1cc2ccccc2o1)c1c[nH]c2ccccc12	20	59*	-7	0	-8	-11	60*
O=C(Cn1cc(C(=O)C2CC2)c2ccccc21)NCc1ccc2c(c1)OCO2	9	51*	7	-2	-5	7	26
COc1cc(O)c(C(CCN2CCN(c3ccccc3)CC2)c2ccc(N(C)C)cc2)c(OC)c1 (centres undefined)	-3	10	3	-5	0	1	/
CC(C)Oc1ccc(C(CC(=O)NCCCN(C)C)c2ccc(F)cc2)cc1 (centres undefined)	3	/	0	-4	0	7	/
O=C(O)c1ccc(N2C(=O)/C(=C/C=C/c3ccccc3)SC2=S)cc1	-1	-1	7	8	1	-5	/
COc1cccc(O[C@H]2C=C[C@@H](c3ccccc3)O[C@@H]2CO)c1	/	/	2	/	/	3	/
COc1ccc(NC(=O)C2(C)Cc3c(-c4cccc(C(N)=O)c4)ccnc3O2)cc1 (centres undefined)	24	61*	5	13	/	-7	53*
CCn1c(CSc2nc3ccccc3s2)nnc1SCC(=O)c1ccc(Cl)cc1	-21	/	0	-1	-8	6	/
Cc1ccc(CN(C)C(=O)COC(=O)CSc2ccc([N+](=O)[O-])cc2)cc1	-4	-11	0	0	-4	1	/
Cc1ccc(S(=O)(=O)Nc2ccc(O)c3cccnc23)cc1	-17	/	-2	5	0	-5	/
Cc1cccc(C)c1NC(=O)COC(=O)c1cc(-c2cccnc2)nc2ccccc12	11	-14	1	-6	1	-4	/
CCCCCCCCN1C(=O)[C@@H](CC(=O)N2CCCCC2)C[C@@]2(C(=O)OC)C1=C[C@H](COCc1ccccc1)O[C@@H]2C	/	/	1	/	/	5	/
Cc1cc(N/N=C/c2cccc([N+](=O)[O-])c2)nc(-n2nc(C)cc2C)n1	-6	71*	-5	0	-2	-3	16
O=C(Cc1ccccc1)NCc1ccccn1	4	1	-4	5	1	0	/
Cc1cccc(NC(=O)CSc2cccc3cccnc23)c1	-8	59*	-6	2	-5	1	-14
